The data set concerns MS2 coat protein. Description: apparent Kd, MS2 coat protein; higher = weaker binding; RNA-MaP array; FMN 200 µM where present. The method, boiled down: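 SNAP-549-labelled MS2 coat protein, doubled from 0.7 or 1.5 nM to 3 µM, was titrated over designs transcribed by stalled E. coli RNA polymerase on Illumina sequencing-chip clusters. Titrations were run without and then with constant ligand in 100 mM Tris-HCl pH 7.5, 80 mM KCl, 4 mM MgCl2, BSA, DTT, yeast tRNA and Tween-20. The apparent Kd is the median of filtered per-cluster fits to green signal normalised to red-channel RNA signal and control-cluster median Fmax.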

The mark [1] stands for this setting: designed as: OFF switch for flavin mononucleotide, no ligand.
Where [2] appears, read: ligand present: flavin mononucleotide, designed as: OFF switch for flavin mononucleotide.
Where [3] appears, read: designed as: ON switch for flavin mononucleotide, no ligand.
The mark [4] stands for this setting: ligand present: flavin mononucleotide, designed as: ON switch for flavin mononucleotide.

Turning to “GGGACGAAAGUCGAACGAUGUAGCAGAAGGACAUGAGGAUCACCCAUGUCAGCUGUAACAGCCAUGUAGGAUAUGCUACAUCCC”, the “apparent Kd” value under setting [1] stood at 0.00461 µM and the “apparent Kd” value under setting [2] is 0.00596 µM. Take “CCGCUCGAAGGAUAUACAAUCCUCAGACUCUUCGACCAAAGACAUGAGGAUCACCCAUGUAGAAGGUCGGCGGA”: the “apparent Kd” value was 0.0133 µM under setting [1] and 0.0259 µM under setting [2]. Consider “AAAUAGUUAGGAUAUACAUGAGGAUCACCCAUGUGGACUGAUGGCGAUUGAUUUAGUGGUAGAAGGGACUCAAA”, for which the “apparent Kd” value came to 0.0403 µM under setting [1] and 0.0584 µM under setting [2]. “UUCAUGUGAGGAUAUGUGAUCUGCUUUCUGUUUAGAUGAUCACAGAAGGCACAUGAGGAUCACCCAUGUAGAUC”: the “apparent Kd” value under setting [2] came to 0.0226 µM.

As to “UUACUACAUGAGGAUCACCCAUGUCAGGAUAUUGUCUAUACUUUGGAAUAUGUGUCGACAAGAAGGGACUAUAU”, the “apparent Kd” value by setting is: under setting [1], 0.0235 µM; under setting [2], 0.0399 µM. In the same order, the values of “GCCUUAUCUGUCAGGAUAUACAAUAAAAUAUUUUUGUAGAAGGGACAUGAGGAUCACCCAUGUACAUUACAUUG” are 0.042 µM and 0.262 µM.

“UGGUACUCGGGAGGAUAUGGGAAGAUACAUGAGGAUCACCCAUGUUUAAGAAUGCCGAGAGGCAACUAGAAGGCCCUAGUACCU”: the “apparent Kd” value is 0.457 µM under setting [3] and 0.0234 µM under setting [4].

Turning to “UUCAUUAACAUGAGGAUCACCCAUGUUGGCCAGUCUCACACCAGAAGGCACGUUGAGCACAUCAGUGAGGAUAUGGGUGACAUA”, the “apparent Kd” value by setting is: under setting [3], 0.331 µM; under setting [4], 0.091 µM. Regarding “UUAUGUUUUGUAGGAUAUCAUUAGUUAUGUAUUUUAAUUGAAAUUUAGAUAUGAGAAGGACAUUUACAUGAGGAUCACCCAUGU”, the “apparent Kd” value reads like this: under setting [1], 0.0174 µM; under setting [2], 0.0111 µM. On to “UGUUGUAUUACAGGAUAUCUAUUAGUUAUAUUUAGAGAAGGGUAUUCACAUGAGGAUCACCCAUGUAUAUACGAGGAAGUUGUG”, for which the “apparent Kd” value turned out to be 0.0546 µM under setting [3] and 0.0619 µM under setting [4].

With “AUGUGGUGCGUAGGAUAUCAUUAAAGAAAACCCUGAGAAGGACGUGAGGACAUGAGGAUCACCCAUGUGGAUCACCCAUGUCAU”, the “apparent Kd” value is 0.32 µM under setting [1] and 0.285 µM under setting [2]. As to “GUAGCUAUCGGAGGAUAUUCAUACCGGAAACGGACAUGAGGAUCACCCAUGUGGCGAAAGCCUUGGGAGAAGGCCGAUAGCUAC”, the “apparent Kd” value runs as follows: under setting [3], 0.601 µM; under setting [4], 0.0208 µM.

Turning to “UGUGGACAUGAGGAUCACCCAUGUGAGGAUAUGGUCUGGAUACACUUGAGCUCGGCAUCCAGAAGGCGCGUGGC”, the “apparent Kd” value was 0.0859 µM under setting [1] and 0.0714 µM under setting [2]. Consider “AGGGAGGAAGCUGAGGAUAUCGUAAGGAGGACAUGAGGAUCACCCAUGUGUGUGGAAUUGGAGGACGAGAAGGCAGAGGAGUGGG”, for which the “apparent Kd” value came to 0.0315 µM under setting [3] and 0.036 µM under setting [4]. Take “AAUAAUAGCGAGGAUAUCGUAUCGGAAACGAUACGAGAAGGCGUAACAUGAGGAUCACCCAUGUUCCUCAAUAA”: the “apparent Kd” value runs as follows: under setting [1], 0.038 µM; under setting [2], 0.313 µM. Turning to “AAGAAACAUGAGGAUCACCCAUGUCAGGAUAUGCAAAACUGACGAAAGUCAGAAGAAAGCAGAAGGGACUAGAA”, the “apparent Kd” value turned out to be 0.0598 µM under setting [1] and 0.0797 µM under setting [2]. In the same order, the values of “UGAUAGGACAGAGGAUAUGCCGAUAGGAUCUACUAUCGAAGAAUCCUCACAUGAGGAUCACCCAUGUAGAAGGCUGUCCUAUCU” are 0.023 µM and 0.14 µM. Taken in the same sequence, the figures for “AAAAGGUUAGGAUAUGCCCGCCGGGUGGGAAGGCCGGGUGGGUAGAAGGGACAUGAGGAUCACCCAUGUAAAAA” were 0.0486 µM and 0.02 µM. On to “AAAUAAAGCAGUGUAUUAAGAUCACAUGAGGAUCACCCAUGUAGAAGGCUCGAGCAAAAUGCUCGAGAGGAUAUGCAACACUGC”, for which the “apparent Kd” value under setting [1] was 0.00512 µM and the “apparent Kd” value under setting [2] was determined as 0.035 µM. Take “UUUCAGUUCACAUGAGGAUCACCCAUGUCGGUUCGCCCGGACAGAAGGCACCCAUGACAAUGCGGUGAGGAUAUGUCAACAAGG”: the “apparent Kd” value was determined as 0.143 µM under setting [3] and 0.0191 µM under setting [4]. For “AGCUGGUGACAGCAUCGAGCUAAACAUGAGGAUCACCCAUGUAGAAGGCUGUACGGUUACCGUACAGAGGAUAUACAAAGCUCG”, the “apparent Kd” value is, setting by setting: under setting [1], 0.00606 µM; under setting [2], 0.00717 µM. Take “UUAUGAUAGAUAGGAUAUACUAUGGUUUAAGAAGUAGAAGGAUCAAUUGGGAAAUGUACAUGAGGAUCACCCAUGUUAUAGGUU”: the “apparent Kd” value runs as follows: under setting [3], 0.0371 µM; under setting [4], 0.0337 µM. Take “GGGUAAUAUCGAGGAUAUGUCUAGACACAUGAGGAUCACCCAUGUAUGUGUAUAGAAGGCGAUAUUAACAGCAUGUUACAUCCC”: the “apparent Kd” value amounted to 0.0481 µM under setting [3] and 0.0208 µM under setting [4]. Turning to “UUUCGGAGCAGAGGAUAUUACAUGAGGAUCACCCAUGUAUGAACCAAUAGCUGGAAACAGCAAUGUAAGAAGGCUGCUCCGACA”, the “apparent Kd” value runs as follows: under setting [1], 0.0112 µM; under setting [2], 0.182 µM. “GCAGCACUCUUUAACAUGAGGAUCACCCAUGUCAAAAGACAUGAGGAUAUGCAUCUGAAGAAGAUGCAGAAGGCAUUGUGCUGC”: the “apparent Kd” value was 0.0323 µM under setting [3] and 0.00694 µM under setting [4]. In the case of “UGGUACUAGGGAGGAUAUGGGAACAUACAUGAGGAUCACCCAUGUUUAAGAAUGCCGAGAGGCAACUAGAAGGCCCUAGUACCU”, the “apparent Kd” value by setting is: under setting [3], 0.0157 µM; under setting [4], 0.00496 µM. “UUUCCUGGAGGAUAUACAUGAGGAUCACCCAUGUGGUUCGGAUUAAGCGGCUUACGCGGUAGAAGGUUAGACUU”: the “apparent Kd” value runs as follows: under setting [1], 0.108 µM; under setting [2], 0.0851 µM.

Turning to “UCAUUUCAGUAAGGAUAUUAAUUCAUGACGAUACAUGAGGAUCACCCAUGUUAAGAAGGUACUAAUACAAAUAAUGCAUUGUUC”, the “apparent Kd” value is, setting by setting: under setting [1], 0.0124 µM; under setting [2], 0.0112 µM. As to “AUAAAGUGAGGAUAUCCAAUAUAUGACAUGAGGAUCACCCAUGUUUCCACUCGUACCUCCGGAGAAGGCACAUUUU”, the “apparent Kd” value was 0.0321 µM under setting [1] and 0.0202 µM under setting [2]. Consider “GCUACGUCAGGAUAUCUGAUGUCUAACUUCGGUUAGACAUCAGAGAAGGGACAUGAGGAUCACCCAUGUAGCAG”, for which the “apparent Kd” value by setting is: under setting [1], 0.114 µM; under setting [2], 0.112 µM. Regarding “UGAUAGGACAGAGGAUAUGCGUAUAGUUAUCUCUACAUGAGGAUCACCCAUGUAGAAGGCUGUCCUAUCUAAGUCGGAAACGAC”, the “apparent Kd” value under setting [1] worked out at 0.00535 µM and the “apparent Kd” value under setting [2] amounted to 0.00522 µM. For the sequence “GGGCCCGGAGGAUAUACAUGAGGAUCACCCAUGUACCCGGGUUUUAUUGGGCCCGGGUGUAGAAGGCCGGGCCC”, the “apparent Kd” value under setting [1] is 0.0131 µM and the “apparent Kd” value under setting [2] amounted to 0.0148 µM. As to “CAUGCCUGCACAGGAUAUCAUACAUGAGGAUCACCCAUGUCUAACAACACAUGAGAAGGGUGCAUGCCUGGGCGAAGUUUUGUG”, the “apparent Kd” value is, setting by setting: under setting [3], 0.0243 µM; under setting [4], 0.00622 µM. As for “ACAUGAGGAUCACCCAUGUGUGCAUAGGAUAUUGAGGAUUAGGGAUAUUAUUAUGGAUUUGCCCACAAGAAGGAUGAAAGUGUU”, the “apparent Kd” value was found to be 0.0178 µM under setting [3] and 0.0157 µM under setting [4].

“GCACUGGAUGUAGGAUAUCAGGACGAUAAGUCCUGAGAAGGACAUGAGGAUCACCCAUGUGAUAAUUCCAGUGCAAAUAAUAUA”: the “apparent Kd” value under setting [1] stood at 0.0143 µM and the “apparent Kd” value under setting [2] stood at 0.031 µM. Taken in the same sequence, the figures for “AGCUGUGGCCGAGGAUAUGCUACUUCAAUAACCGAAAUAUAAUCGGACAUGAGGAUCACCCAUGUAGAGAAGGCGGUCUCAGCA” were 0.014 µM and 0.011 µM. In the case of “AAAGAGCGAGGAUAUACAUGAGGAUCACCCAUGUAAAGAUGCAUGGUCUGAACGUCUGGUAGAAGGCGUAUGAA”, the “apparent Kd” value by setting is: under setting [1], 0.135 µM; under setting [2], 0.12 µM. As to “GUGACACAUGAGGAUCACCCAUGUGAGGAUAUGAUACUAUGUACUUCGGUACAUAGUAUCAGAAGGCACAGUGA”, the “apparent Kd” value under setting [1] turned out to be 0.0502 µM and the “apparent Kd” value under setting [2] was found to be 0.119 µM. As to “AUAUAUAUACAGAAGGUGCCAGCGAGAGCUGCACAUGAGGAUCACCCAUGUUGUCGGUGACGACGCAAGGAUAUGUAUAUAUAU”, the “apparent Kd” value by setting is: under setting [3], 0.027 µM; under setting [4], 0.00762 µM. “CUAUUGCGAGGAUAUGAUUUAAAUAACAUGAGGAUCACCCAUGUUUUUACGUUGUUAUGUUCAGAAGGCGUAUUGU”: the “apparent Kd” value runs as follows: under setting [1], 0.0401 µM; under setting [2], 0.0263 µM. Consider “UUAAUUAUACAAGGAUAUCUAUUGUAGUUUCGACUAACAUGAGGAUCACCCAUGUAAAUAUGUUAAGAGAAGGUGUAUUUUAAA”, for which the “apparent Kd” value reads like this: under setting [3], 0.0455 µM; under setting [4], 0.0303 µM. As for “UCCACUGCUGAGAAGGGAUACGUCUGGUUCGCAUCAGGAUAUCGAUACAGUGCAGCAUGAGGACAUGAGGAUCACCCAUGUAUC”, the “apparent Kd” value under setting [3] amounted to 0.011 µM and the “apparent Kd” value under setting [4] came out at 0.00898 µM. Take “UAAUUAAGUGUGAGGAUAUGCUGGUCCUUGGAUCAGCAGAAGGCACAUGAGGAUCACCCAUGUAAUUUAUUUAU”: the “apparent Kd” value reads like this: under setting [1], 0.0851 µM; under setting [2], 0.328 µM. Regarding “ACCAAUCACAUAGGAUAUAGAAUAUUAAAUUUUUACAUGAGGAUCACCCAUGUUUUAUUGGGAUACUAGAAGGAUGAGUAAUAA”, the “apparent Kd” value is, setting by setting: under setting [3], 0.113 µM; under setting [4], 0.108 µM. Turning to “GAAUGCAGAGGAUAUACGGGACAGCAUCGAAAGAUGCUGAAACAUGAGGAUCACCCAUGUAGAAGGCUGCAGAA”, the “apparent Kd” value under setting [1] worked out at 0.0732 µM and the “apparent Kd” value under setting [2] worked out at 0.154 µM. On to “GGGCUGUCAGGAUAUCGCGCGCGCGCGGAAAUGUGUGUGUGUGAGAAGGGACAUGAGGAUCACCCAUGUGGCCC”, for which the “apparent Kd” value came to 0.0356 µM under setting [1] and 0.0368 µM under setting [2]. Taken in the same sequence, the figures for “GAAUAAUUGAUCCAAUUUAACUACAUGAGGAUCACCCAUGUGCAGGAUAUCGUAAUAUUUAAUUACGAGAAGGGCAAGAACGGU” were 0.366 µM and 0.516 µM.

On to “CUGAUGUGAGGAUAUCGGGCUACAGCCCUGCUGCUAGCAAACGAGAAGGCACAUGAGGAUCACCCAUGUGAUAG”, for which the “apparent Kd” value reads like this: under setting [1], 0.0216 µM; under setting [2], 0.0243 µM.

As usually defined, the apparent Kd is the concentration giving half-maximal binding under the conditions of the assay.
